Reference: ChEMBL document CHEMBL4382210, “Identification of novel benzothiopyranone compounds against Mycobacterium tuberculosis through scaffold morphing from benzothiazinones” (Eur J Med Chem, 2018)
≈ marks a conversion by molar mass, not a printed value.

Columns and labels:
[1] = system: Mycobacterium tuberculosis; test: Antimicrobial activity against Mycobacterium tuberculosis H37Rv after 7 days by MABA; type: functional; settings: 168 h
Procedure, shortened: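 Strain H37Rv or clinical isolates grown to late log phase in 7H9-ADC-TG, washed, resuspended in PBS, filtered (8 µm) and frozen. On day 7 Tween 80 and alamar blue added, read 16–24 h later (ex 530/em 590). MIC = lowest concentration giving ≥90% fluorescence reduction versus bacterium-only controls.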

Vero = test: Cytotoxicity against African green monkey Vero cells assessed as reduction in cell viability after 48 hrs by MTT assay; type: cell-based; settings: Chlorocebus sabaeus
Procedure, shortened: (§1)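 Vero or HepG2 cells in RPMI1640 with 10% FBS at 37 °C, 5% CO2, seeded at 4×10^5 cells/mL. Threefold dilutions at 64–0.26 µg/mL final for 48 h. Cells then washed with HBSS, MTT added for 4 h, absorbance read at 492 nm. IC50 taken relative to untreated control.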

[2] = Metabolic stability in human liver microsomes assessed as parent compound remaining at 1 uM measured after 30 mins in presence of NADPH by LC-MS/MS analysis; type: ADME, Microsome; settings: read-out: Stability
Procedure, shortened: (§2)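 Male CD-1 mouse or pooled human liver microsomes (1 mg/mL protein), compound at 1 µM, 37 °C. Reaction started with 1 mM NADPH and quenched with cold ACN/MeOH containing internal standard. Parent remaining measured by LC-MS/MS; the 30-min value is normalised to time zero.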

[3] = Metabolic stability in CD-1 mouse liver microsomes assessed as parent compound remaining at 1 uM measured after 30 mins in presence of NADPH by LC-MS/MS analysis; type: ADME, Microsome; settings: read-out: Stability; procedure, shortened: as §2
[4] = Inhibition of Mycobacterium tuberculosis DprE1 expressed in Escherichia coli BL21(DE3) by fluorescence based assay
Procedure, shortened: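 Buffer: 50 mM Hepes pH 7.5, 100 mM NaCl, 1.5% DMSO, 100 µM Tween-20, 2 µM FAD, 50 µM resazurin. DprE1 (1 µM) with 1 mM FPR at 30 °C across inhibitor concentrations. Resorufin formation followed by fluorescence (ex 530/em 595 nm).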

HepG2 = test: Cytotoxicity against human HepG2 cells assessed as reduction in cell viability after 48 hrs by MTT assay; type: cell-based; settings: HepG2, 48 h; procedure, shortened: as §1
[5] = Selectivity index, ratio of IC50 for human HepG2 cells to MIC=>90 for Mycobacterium tuberculosis H37Rv; type: toxicity; settings: read-out: Selectivity Index
[6] = system: Mycobacterium tuberculosis; test: Antimicrobial activity against Mycobacterium tuberculosis H37Rv infected in BALB/C mouse assessed as bacterial burden in mouse lung at 25 mg/kg, po administered via gavage treated 5 times per week for 3 weeks starting from day 10 post infection (reference value: 7.102 +/- 0.152 log10CFU); type: functional
[7] = Half life in CD-1 mouse hepatocytes assessed per million cells at 1 uM incubated up to 120 mins by LC-MS/MS analysis; type: ADME, cell-based, Hepatocyte
Procedure, shortened: (§3)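 Pooled male CD-1 mouse or pooled human hepatocytes at 1 million cells/mL final, compound at 1 µM. Incubated at 37 °C in a CO2 incubator with shaking (~100 rpm). Samples taken at 0, 15, 30, 60, 90 and 120 min and quenched with cold ACN/MeOH containing internal standard. Parent compound remaining measured by LC-MS/MS.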

[8] = Half life in human hepatocytes assessed per million cells at 1 uM incubated up to 120 mins by LC-MS/MS analysis; type: ADME, cell-based, Hepatocyte; procedure, shortened: as §3
[9] = Intrinsic clearance in CD-1 mouse hepatocytes assessed per million cells at 1 uM incubated up to 120 mins by LC-MS/MS analysis; type: ADME, cell-based, Hepatocyte; settings: read-out: CLH; procedure, shortened: as §3
[10] = Intrinsic clearance in human hepatocytes assessed per million cells at 1 uM incubated up to 120 mins by LC-MS/MS analysis; type: ADME, cell-based, Hepatocyte; settings: read-out: CLH; procedure, shortened: as §3

SMILES	MIC90 [1] [µg/mL]	IC50 (Vero) [µg/mL]	also measured
CC1CN(c2cc(=O)c3cc(C(F)(F)F)cc([N+](=O)[O-])c3s2)CCN1Cc1ccccc1 (configuration not stated)	< 0.016	> 64	remaining at 0.5 h, 1 µM [2]: 76.7%; remaining at 0.5 h, 1 µM [3]: 54.5%
COc1ccc(CN(C)c2cc(=O)c3cc(C(F)(F)F)cc([N+](=O)[O-])c3s2)cc1OC	< 0.016	> 64	
O=c1nc(Nc2ccccc2)oc2c([N+](=O)[O-])cc(C(F)(F)F)cc12	30.6 (≈ 87.3 µM)	37.9 (≈ 108 µM)	
CN(Cc1ccccc1)c1nc(=O)c2cc(C(F)(F)F)cc([N+](=O)[O-])c2o1	0.031 (≈ 0.0817 µM)	3.84 (≈ 10.1 µM)	
O=c1cc(NCc2ccc3c(c2)OCCO3)sc2c([N+](=O)[O-])cc(C(F)(F)F)cc12	0.03 (≈ 0.0684 µM)	> 64	
O=c1cc(NCc2cccc(F)c2)sc2c([N+](=O)[O-])cc(C(F)(F)F)cc12	0.118 (≈ 0.296 µM)	> 64	
O=c1cc(NCC2CCCCC2)sc2c([N+](=O)[O-])cc(C(F)(F)F)cc12	0.402 (≈ 1.04 µM)	> 64	
O=c1nc(N2CCN(c3nccs3)CC2)oc2c([N+](=O)[O-])cc(C(F)(F)F)cc12	4 (≈ 9.36 µM)		
O=c1nc(NCc2ccccc2)oc2c([N+](=O)[O-])cc(C(F)(F)F)cc12	30.5 (≈ 83.6 µM)	25.4 (≈ 69.4 µM)	
CC1CN(c2nc(=O)c3cc(C(F)(F)F)cc([N+](=O)[O-])c3o2)CCN1Cc1ccccc1 (configuration not stated)	< 0.016	15.6 (≈ 34.8 µM)	
O=c1cc(Nc2ccccc2)sc2c([N+](=O)[O-])cc(C(F)(F)F)cc12	> 32	> 64	
C[C@H]1COC2(CCN(c3nc(=O)c4cc(C(F)(F)F)cc([N+](=O)[O-])c4s3)CC2)O1 [BTZ-043]	< 0.016	> 64	IC50 [4]: 1030 nM
CN(Cc1ccc2c(c1)OCCO2)c1nc(=O)c2cc(C(F)(F)F)cc([N+](=O)[O-])c2o1	< 0.016	9.27 (≈ 21.2 µM)	
CC1COC2(CCN(c3nc(=O)c4cc(C(F)(F)F)cc([N+](=O)[O-])c4o3)CC2)O1 (configuration not stated)	< 0.016	9.21 (≈ 22.2 µM)	
O=c1cc(N2CCN(CC3CCCCC3)CC2)oc2c([N+](=O)[O-])cc(C(F)(F)F)cc12	0.116 (≈ 0.264 µM)	10.6 (≈ 24.1 µM)	
O=c1cc(N2CCN(Cc3ccccc3)CC2)sc2c([N+](=O)[O-])cc(C(F)(F)F)cc12	0.03 (≈ 0.0667 µM)	> 64	remaining at 0.5 h, 1 µM [2]: 87.6%; remaining at 0.5 h, 1 µM [3]: 60.5%; IC50 (HepG2): > 64 µg/mL; selectivity ratio [5]: > 2130; IC50 [4]: 1330 nM
CC1COC2(CCN(c3cc(=O)c4cc(C(F)(F)F)cc([N+](=O)[O-])c4s3)CC2)O1 (configuration not stated)	0.03 (≈ 0.0697 µM)	> 64	remaining at 0.5 h, 1 µM [2]: 82.8%; remaining at 0.5 h, 1 µM [3]: 47.4%; IC50 [4]: 630 nM
O=c1cc(NC2CCCCC2)sc2c([N+](=O)[O-])cc(C(F)(F)F)cc12	1.53 (≈ 4.1 µM)	> 64	
COc1ccc(CNc2cc(=O)c3cc(C(F)(F)F)cc([N+](=O)[O-])c3s2)cc1OC	0.902 (≈ 2.05 µM)	> 64	
O=c1nc(N2CCN(CC3CCCCC3)CC2)oc2c([N+](=O)[O-])cc(C(F)(F)F)cc12	0.159 (≈ 0.361 µM)	52.1 (≈ 118 µM)	
O=c1nc(NC2CCCCC2)oc2c([N+](=O)[O-])cc(C(F)(F)F)cc12	0.118 (≈ 0.33 µM)	5.39 (≈ 15.1 µM)	
O=C1CN(c2nc(=O)c3cc(C(F)(F)F)cc([N+](=O)[O-])c3o2)CCN1CC1CCCCC1	6.28 (≈ 13.8 µM)	25.4 (≈ 55.9 µM)	

SMILES	MIC90 [1] [µg/mL]	IC50 (Vero) [µg/mL]	also measured
O=c1nc(N2CCN(Cc3ccccc3)CC2)oc2c([N+](=O)[O-])cc(C(F)(F)F)cc12	3.93 (≈ 9.05 µM)	33.5 (≈ 77.1 µM)	
O=c1cc(NCc2ccc(F)cc2)sc2c([N+](=O)[O-])cc(C(F)(F)F)cc12	0.206 (≈ 0.517 µM)	> 64	
COc1ccc(CNc2nc(=O)c3cc(C(F)(F)F)cc([N+](=O)[O-])c3o2)cc1OC	0.226 (≈ 0.531 µM)	29.2 (≈ 68.7 µM)	
CO[C@H]1/C=C/O[C@@]2(C)Oc3c(C)c(O)c4c(O)c(c(/C=N/N5CCN(C)CC5)c(O)c4c3C2=O)NC(=O)/C(C)=C\C=C\[C@H](C)[C@H](O)[C@@H](C)[C@@H](O)[C@@H](C)[C@H](OC(C)=O)[C@@H]1C [RIFAMPIN]	0.096 (≈ 0.117 µM)		
O=c1nc(NCc2ccc3c(c2)OCCO3)oc2c([N+](=O)[O-])cc(C(F)(F)F)cc12	0.03 (≈ 0.0709 µM)	25.3 (≈ 59.7 µM)	
CC1CN(c2nc(=O)c3cc(C(F)(F)F)cc([N+](=O)[O-])c3o2)CCN1CC1CCCCC1 (configuration not stated)	< 0.016	10.9 (≈ 23.9 µM)	
CN(Cc1ccc2c(c1)OCCO2)c1cc(=O)c2cc(C(F)(F)F)cc([N+](=O)[O-])c2s1	< 0.016	> 64	remaining at 0.5 h, 1 µM [2]: 44.9%; remaining at 0.5 h, 1 µM [3]: 6.46%
O=c1cc(N2CCN(c3nccs3)CC2)sc2c([N+](=O)[O-])cc(C(F)(F)F)cc12	0.054 (≈ 0.122 µM)	> 64	
CC1CN(c2cc(=O)c3cc(C(F)(F)F)cc([N+](=O)[O-])c3s2)CCN1CC1CCCCC1 (configuration not stated)	< 0.016	> 64	remaining at 0.5 h, 1 µM [2]: 62.7%; remaining at 0.5 h, 1 µM [3]: 59.9%
CN(Cc1ccc2c(c1)OCCO2)c1cc(=O)c2cc(C(F)(F)F)cc([N+](=O)[O-])c2o1	< 0.016	29.4 (≈ 67.4 µM)	
O=c1cc(NCc2ccccc2)sc2c([N+](=O)[O-])cc(C(F)(F)F)cc12	> 32	> 64	
COc1ccc(CN(C)c2nc(=O)c3cc(C(F)(F)F)cc([N+](=O)[O-])c3o2)cc1OC	0.057 (≈ 0.13 µM)	9.46 (≈ 21.5 µM)	
CC1COC2(CCN(c3cc(=O)c4cc(C(F)(F)F)cc([N+](=O)[O-])c4o3)CC2)O1 (configuration not stated)	< 0.016	18.9 (≈ 45.5 µM)	
CN(Cc1ccccc1)c1cc(=O)c2cc(C(F)(F)F)cc([N+](=O)[O-])c2s1	< 0.016	> 64	remaining at 0.5 h, 1 µM [2]: 11.6%; remaining at 0.5 h, 1 µM [3]: 13%
NNC(=O)c1ccncc1 [ISONIAZID]	0.035 (≈ 0.255 µM)		Activity [6]: 1.929 log10CFU
O=c1nc(NCc2cccc(F)c2)oc2c([N+](=O)[O-])cc(C(F)(F)F)cc12	> 32	> 64	
O=c1nc(NCc2ccc(F)cc2)oc2c([N+](=O)[O-])cc(C(F)(F)F)cc12	7.22 (≈ 18.8 µM)	> 64	
O=C1CN(c2cc(=O)c3cc(C(F)(F)F)cc([N+](=O)[O-])c3o2)CCN1CC1CCCCC1	0.091 (≈ 0.201 µM)	9.73 (≈ 21.5 µM)	
O=c1nc(N2CCN(CC3CCCCC3)CC2)sc2c([N+](=O)[O-])cc(C(F)(F)F)cc12 [MACOZINONE]	< 0.016	> 64	remaining at 0.5 h, 1 µM [2]: 58.7%; remaining at 0.5 h, 1 µM [3]: 63.9%; IC50 (HepG2): 19 µg/mL (≈ 41.6 µM); selectivity ratio [5]: > 1190; IC50 [4]: 200 nM; half-life at 1 µM [7]: 2.75 h; half-life at 1 µM [8]: 0.797 h; hepatocyte CLint at 1 µM [9]: 4.2 µL/min/1e6 cells; hepatocyte CLint at 1 µM [10]: 14.5 µL/min/1e6 cells
O=c1nc(NCC2CCCCC2)oc2c([N+](=O)[O-])cc(C(F)(F)F)cc12	0.05 (≈ 0.135 µM)	29.7 (≈ 80.1 µM)	
O=C1CN(c2cc(=O)c3cc(C(F)(F)F)cc([N+](=O)[O-])c3s2)CCN1CC1CCCCC1	< 0.016	> 64	remaining at 0.5 h, 1 µM [2]: 86.6%; remaining at 0.5 h, 1 µM [3]: 7.38%
